Assay results as given in ChEMBL document CHEMBL1136007, “Synthesis, antifungal activity, and molecular modeling studies of new inverted oxime ethers of oxiconazole” (2002).
Converted amounts (≈) assume the structure as drawn.

Legend:
Aspergillus fumigatus [1] = experiment: microbe, parasite or virus in culture; assay type: functional
Candida albicans [2] = experiment: microbe, parasite or virus in culture; assay type: functional
Aspergillus flavus [3] = experiment: (§1) In vitro antifungal activity against Aspergillus flavus CM74; assay type: functional
Procedure, shortened: (§2)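 Broth microdilution in RPMI-2% glucose following NCCLS M38-P. Conidia came from Sabouraud dextrose agar slants grown at 27 °C. They were harvested in saline with 0.1% Tween 80, gauze-filtered, counted by hemocytometer and stored at -70 °C. The final inoculum was ~10^4 conidia/mL, with 2-fold drug dilutions from 0.25 to 128 µg/mL. Plates were incubated at 35 °C and read by mirror once control growth was visible. MIC = lowest concentration with no visible growth.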

Aspergillus flavus [4] = experiment: as §1; assay type: functional; remark: listed apart in the source
Aspergillus fumigatus [5] = experiment: In vitro antifungal activity against Aspergillus fumigatus 48238E; assay type: functional
Procedure, shortened: as §2

Candida albicans [6] = experiment: In vitro antifungal activity against Candida albicans 4711E; assay type: functional
Procedure, shortened: (§3)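 Yeast broth microdilution per NCCLS M27-A, with 2-fold drug dilutions from 0.001 to 128 µg/mL. The inoculum was adjusted spectrophotometrically, giving a final ~10^4 cells/mL. Plates were incubated for 24 h at 35 °C, static and humid, then shaken and read visually and at 450 nm. MIC = lowest concentration preventing discernible growth (~90% reduction vs drug-free wells).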

Nakaseomyces glabratus [7] = experiment: In vitro antifungal activity against Candida glabrata 2375E; assay type: functional
Nakaseomyces glabratus [8] = experiment: microbe, parasite or virus in culture; assay type: functional
Candida parapsilosis [9] = experiment: In vitro antifungal activity against Candida parapsilosis 2372E; assay type: functional; details: Lodderomyces parapsilosis
Procedure, shortened: as §3

Candida parapsilosis [10] = experiment: microbe, parasite or virus in culture; assay type: functional; details: Lodderomyces parapsilosis
Trichophyton benhamiae [11] = experiment: (§4) In vitro antifungal activity against Trichophyton mentagrophytes CM84; assay type: functional, Arthroderma benhamiae
Procedure, shortened: as §2

Trichophyton benhamiae [12] = experiment: as §4; assay type: functional, Arthroderma benhamiae; remark: listed apart in the source
Trichophyton rubrum [13] = experiment: (§5) In vitro antifungal activity against Trichophyton rubrum CM1447; assay type: functional
Procedure, shortened: as §2

Trichophyton rubrum [14] = experiment: as §5; assay type: functional; remark: listed apart in the source

| Structure (SMILES) | MIC (Aspergillus fumigatus [1]) [µg/mL] | MIC (Candida albicans [2]) [µg/mL] | MFC (Aspergillus flavus [3]) [µg/mL] | MIC (Aspergillus flavus [4]) [µg/mL] | MFC (Aspergillus fumigatus [5]) [µg/mL] | MFC (Candida albicans [6]) [µg/mL] | MFC (Nakaseomyces glabratus [7]) [µg/mL] | MIC (Nakaseomyces glabratus [8]) [µg/mL] | MFC (Candida parapsilosis [9]) [µg/mL] | MIC (Candida parapsilosis [10]) [µg/mL] | MFC (Trichophyton benhamiae [11]) [µg/mL] | MIC (Trichophyton benhamiae [12]) [µg/mL] | MFC (Trichophyton rubrum [13]) [µg/mL] | MIC (Trichophyton rubrum [14]) [µg/mL] |
| --- | --- | --- | --- | --- | --- | --- | --- | --- | --- | --- | --- | --- | --- | --- |
| CCC/C(=N\OC(Cn1ccnc1)c1ccc(Cl)cc1Cl)c1ccc(Cl)cc1Cl (stereo not given) | > 128 | > 128 |  |  |  |  |  |  |  |  |  |  |  |  |
| Fc1ccc(C(Cn2ccnc2)O/N=C/c2ccc(OCCN3CCOCC3)cc2)c(F)c1 (stereo not given) | 64 (≈ 140 µM) | 64 (≈ 140 µM) | 64 (≈ 140 µM) | 64 (≈ 140 µM) | 64 (≈ 140 µM) | 64 (≈ 140 µM) | 8 (≈ 17.5 µM) | 2 (≈ 4.38 µM) | 4 (≈ 8.76 µM) | 0.25 (≈ 0.548 µM) | > 128 | > 128 | 16 (≈ 35 µM) | 8 (≈ 17.5 µM) |
| Clc1ccc(C(Cn2ccnc2)O/N=C/c2ccc(OCCN3CCOCC3)cc2)c(Cl)c1 (stereo not given) | 2 (≈ 4.09 µM) | 2 (≈ 4.09 µM) | 8 (≈ 16.3 µM) | 8 (≈ 16.3 µM) | 2 (≈ 4.09 µM) | 8 (≈ 16.3 µM) | 8 (≈ 16.3 µM) | 1 (≈ 2.04 µM) | 16 (≈ 32.7 µM) | 0.25 (≈ 0.511 µM) | 8 (≈ 16.3 µM) | 4 (≈ 8.17 µM) | 16 (≈ 32.7 µM) | 2 (≈ 4.09 µM) |
| C/C(=N\OC(Cn1ccnc1)c1ccc(F)cc1F)c1ccc(F)cc1F (stereo not given) | 8 (≈ 21.2 µM) | 32 (≈ 84.8 µM) | 16 (≈ 42.4 µM) | 16 (≈ 42.4 µM) | 16 (≈ 42.4 µM) | 32 (≈ 84.8 µM) | 2 (≈ 5.3 µM) | 0.03 (≈ 0.0795 µM) | 32 (≈ 84.8 µM) | 2 (≈ 5.3 µM) | 4 (≈ 10.6 µM) | 1 (≈ 2.65 µM) | 16 (≈ 42.4 µM) | 8 (≈ 21.2 µM) |
| C/C(=N\OC(Cn1ccnc1)c1ccc(Cl)cc1Cl)c1ccc(Cl)cc1Cl (stereo not given) | 8 (≈ 18.1 µM) | 4 (≈ 9.03 µM) | 32 (≈ 72.2 µM) | 32 (≈ 72.2 µM) | 8 (≈ 18.1 µM) | 8 (≈ 18.1 µM) | 2 (≈ 4.51 µM) | 0.5 (≈ 1.13 µM) | 16 (≈ 36.1 µM) | 1 (≈ 2.26 µM) | 8 (≈ 18.1 µM) | 8 (≈ 18.1 µM) | 8 (≈ 18.1 µM) | 8 (≈ 18.1 µM) |
| CC/C(=N\OC(Cn1ccnc1)c1ccc(Cl)cc1Cl)c1ccc(Cl)cc1Cl (stereo not given) | > 128 | 16 (≈ 35 µM) |  |  |  |  |  |  |  |  |  |  |  |  |
| C/C(=N\OC(Cn1ccnc1)c1ccc(F)cc1F)c1ccc(OCCN2CCOCC2)cc1 (stereo not given) | 16 (≈ 34 µM) | 8 (≈ 17 µM) | 32 (≈ 68 µM) | 16 (≈ 34 µM) | 16 (≈ 34 µM) | 32 (≈ 68 µM) | 4 (≈ 8.5 µM) | 0.25 (≈ 0.531 µM) | 2 (≈ 4.25 µM) | 0.03 (≈ 0.0638 µM) | 4 (≈ 8.5 µM) | 2 (≈ 4.25 µM) | 4 (≈ 8.5 µM) | 4 (≈ 8.5 µM) |
| C/C(=N\OC(Cn1ccnc1)c1ccc(Cl)cc1Cl)c1ccc(OCCN2CCOCC2)cc1 (stereo not given) | 32 (≈ 63.6 µM) | 1 (≈ 1.99 µM) | 32 (≈ 63.6 µM) | 32 (≈ 63.6 µM) | 32 (≈ 63.6 µM) | 8 (≈ 15.9 µM) | 8 (≈ 15.9 µM) | 0.06 (≈ 0.119 µM) | 8 (≈ 15.9 µM) | 0.004 (≈ 0.00795 µM) | 8 (≈ 15.9 µM) | 4 (≈ 7.95 µM) | 16 (≈ 31.8 µM) | 2 (≈ 3.97 µM) |
| Clc1ccc(/C(Cn2ccnc2)=N/OC(Cn2ccnc2)c2ccc(Cl)cc2Cl)c(Cl)c1 (stereo not given) | 128 (≈ 251 µM) | 32 (≈ 62.8 µM) |  |  |  |  |  |  |  |  |  |  |  |  |
| C/C(=N\OC(Cn1ccnc1)c1ccc(F)cc1F)c1cc(F)ccc1F (stereo not given) | 4 (≈ 10.6 µM) | 8 (≈ 21.2 µM) | 8 (≈ 21.2 µM) | 8 (≈ 21.2 µM) | 4 (≈ 10.6 µM) | 32 (≈ 84.8 µM) | 1 (≈ 2.65 µM) | 0.03 (≈ 0.0795 µM) | 64 (≈ 170 µM) | 2 (≈ 5.3 µM) | 2 (≈ 5.3 µM) | 0.25 (≈ 0.663 µM) | 16 (≈ 42.4 µM) | 1 (≈ 2.65 µM) |
| Fc1ccc(/C(Cn2ccnc2)=N/OC(Cn2ccnc2)c2ccc(F)cc2F)c(F)c1 (stereo not given) | > 128 | 2 (≈ 4.51 µM) | > 128 | > 128 | > 128 | > 128 | 16 (≈ 36.1 µM) | 4 (≈ 9.02 µM) | 128 (≈ 289 µM) | 8 (≈ 18 µM) | > 128 | 64 (≈ 144 µM) | 64 (≈ 144 µM) | 64 (≈ 144 µM) |
| C/C(=N\OC(Cn1ccnc1)c1ccc(F)cc1F)c1c(F)cccc1F (stereo not given) | 16 (≈ 42.4 µM) | 32 (≈ 84.8 µM) | 64 (≈ 170 µM) | 32 (≈ 84.8 µM) | 32 (≈ 84.8 µM) | 32 (≈ 84.8 µM) | 1 (≈ 2.65 µM) | 0.03 (≈ 0.0795 µM) | 16 (≈ 42.4 µM) | 0.25 (≈ 0.663 µM) | 2 (≈ 5.3 µM) | 2 (≈ 5.3 µM) | 8 (≈ 21.2 µM) | 4 (≈ 10.6 µM) |
| C/C(=N\OC(Cn1ccnc1)c1ccc(F)cc1F)c1ccc(F)cc1 (stereo not given) | 16 (≈ 44.5 µM) | 64 (≈ 178 µM) |  |  |  |  |  |  |  |  |  |  |  |  |
| Cl.Fc1ccc(C(Cn2ccnc2)O/N=C/c2c(F)cccc2F)c(F)c1 (stereo not given) | 32 | 32 |  |  |  |  |  |  |  |  |  |  |  |  |
| Cl.Fc1ccc(/C=N/OC(Cn2ccnc2)c2ccc(F)cc2F)c(F)c1 (stereo not given) | 16 | 16 |  |  |  |  |  |  |  |  |  |  |  |  |
| C/C(=N\OC(Cn1ccnc1)c1ccc(F)cc1F)c1ccccc1F.Cl (stereo not given) | 16 | 32 |  |  |  |  |  |  |  |  |  |  |  |  |
| Cl.Clc1ccc(/C=N/OC(Cn2ccnc2)c2ccc(Cl)cc2Cl)c(Cl)c1 (stereo not given) | 64 | > 128 |  |  |  |  |  |  |  |  |  |  |  |  |
| OC(Cn1cncn1)(Cn1cncn1)c1ccc(F)cc1F [FLUCONAZOLE] | > 128 | 0.12 (≈ 0.392 µM) | > 128 | > 128 | > 128 | > 128 | > 128 | 2 (≈ 6.53 µM) | > 128 | 0.5 (≈ 1.63 µM) | > 128 | 0.5 (≈ 1.63 µM) | > 128 | 0.5 (≈ 1.63 µM) |
| Clc1ccc(CO/N=C(\Cn2ccnc2)c2ccc(Cl)cc2Cl)c(Cl)c1 [OXICONAZOLE] | 2 (≈ 4.66 µM) | 0.03 (≈ 0.0699 µM) | 2 (≈ 4.66 µM) | 2 (≈ 4.66 µM) | 2 (≈ 4.66 µM) | 64 (≈ 149 µM) | 0.25 (≈ 0.583 µM) | 0.01 (≈ 0.0233 µM) | 4 (≈ 9.32 µM) | 0.008 (≈ 0.0186 µM) | 4 (≈ 9.32 µM) | 2 (≈ 4.66 µM) | 2 (≈ 4.66 µM) | 2 (≈ 4.66 µM) |
